Measured values: ChEMBL document CHEMBL3352487, “Synthesis, antibacterial activity, and biological evaluation of formyl hydroxyamino derivatives as novel potent peptide deformylase inhibitors against drug-resistant bacteria” (Eur J Med Chem, 2014)
≈ marks a conversion by molar mass, not a printed value.

Key:
Staphylococcus aureus [1] = test: Antimicrobial activity against Staphylococcus aureus isolate A53 after 24 hrs by broth microdilution method; format: functional; details: isolate A53, 24 h
How it was run: (§1)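 Broth microdilution following NCCLS M7-A4, using ATCC strains and clinical isolates from a provincial hospital.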

Staphylococcus aureus [2] = test: Antimicrobial activity against Staphylococcus aureus OXFORD after 24 hrs by broth microdilution method; format: functional; how it was run: as §1
Mus musculus [3] = test: Acute toxicity in KM mouse assessed as spleen abnormality at 250 mg/kg, iv measured for 14 days by necropsy; format: organism-based; design: dose 250 mg/kg, route intravenous; details: in vivo, 336 h
How it was run: (§2)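 Outbred KM mice (SPF, 20–25 g; nine male, ten female) given a single tail-vein injection of 100 or 250 mg/kg in PBS pH 6.5 with 20% DMSO over about 60 s. Behaviour, weight, coat colour, anal temperature, food and water intake, and urine and stool weight followed for 14 days. On day 14, gross necropsy of skin, lungs, heart, liver, kidneys and spleen.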

[4] = Solubility of the compound in artificial gastric juice measured every 2 hrs for 12 hrs by HPLC analysis; format: ADME; details: simulated gi fluid
Escherichia coli [5] = test: Antimicrobial activity against Escherichia coli isolate 1 after 24 hrs by broth microdilution method; format: functional; details: isolate 1, 24 h
How it was run: (§3)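 Broth microdilution following NCCLS M7-A4; ATCC strains and clinical isolates from a provincial hospital.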

[6] = Acute toxicity in iv dosed KM mouse measured for 14 days; format: organism-based; details: in vivo
How it was run: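 Outbred KM mice (SPF, 20–25 g; nine male, ten female) given a single tail-vein i.v. dose of 100 or 250 mg/kg, formulated in PBS pH 6.5 containing 20% DMSO. Behaviour, weight, coat, anal temperature, food and water intake, and excreta monitored daily for 14 days, then necropsy.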

[7] = Solubility of the compound in artificial intestinal juice measured every 2 hrs for 12 hrs by HPLC analysis; format: physicochemical; details: simulated gi fluid
Staphylococcus aureus [8] = test: Antimicrobial activity against Staphylococcus aureus isolate 68/8684 after 24 hrs by broth microdilution method; format: functional; details: isolate 68/8684, 24 h; how it was run: as §3
Streptococcus pneumoniae [9] = test: Antimicrobial activity against Streptococcus pneumoniae ERY2 after 24 hrs by broth microdilution method; format: functional; details: ERY2, 24 h; how it was run: as §3
Staphylococcus aureus [10] = test: Antimicrobial activity against methicillin-resistant Staphylococcus aureus after 24 hrs by broth microdilution method; format: functional; how it was run: as §1
[11] = Cmax in Sprague-Dawley rat at 25 mg/kg, po; format: ADME, organism-based; design: dose 25 mg/kg, route oral; details: in vivo
Staphylococcus aureus [12] = test: Antimicrobial activity against Staphylococcus aureus isolate RN1024 after 24 hrs by broth microdilution method; format: functional; details: isolate RN1024, 24 h; how it was run: as §1
[13] = Half life in Sprague-Dawley rat at 25 mg/kg, po; format: ADME, organism-based; design: dose 25 mg/kg, route oral; details: in vivo
[14] = Tmax in Sprague-Dawley rat at 25 mg/kg, po; format: ADME, organism-based; design: dose 25 mg/kg, route oral; details: in vivo
Staphylococcus aureus [15] = test: Antimicrobial activity against Staphylococcus aureus isolate NEQAS 4026 after 24 hrs by broth microdilution method; format: functional; details: isolate NEQAS 4026, 24 h; how it was run: as §3
[16] = Clearance in Sprague-Dawley rat at 5 mg/kg, iv; format: ADME, organism-based; design: dose 5 mg/kg, route intravenous; details: in vivo
Mus musculus [17] = test: Acute toxicity in KM mouse assessed as abnormal behaviour at 100 mg/kg, iv measured for 14 days; format: organism-based; design: dose 100 mg/kg, route intravenous; details: in vivo, 336 h; how it was run: as §2
hERG (KCNH2) = hERG (KCNH2) (Homo sapiens, UniProt Q12809); test: Inhibition of human ERG at 1 uM
Sequence of hERG (KCNH2) (Q12809 whole entry): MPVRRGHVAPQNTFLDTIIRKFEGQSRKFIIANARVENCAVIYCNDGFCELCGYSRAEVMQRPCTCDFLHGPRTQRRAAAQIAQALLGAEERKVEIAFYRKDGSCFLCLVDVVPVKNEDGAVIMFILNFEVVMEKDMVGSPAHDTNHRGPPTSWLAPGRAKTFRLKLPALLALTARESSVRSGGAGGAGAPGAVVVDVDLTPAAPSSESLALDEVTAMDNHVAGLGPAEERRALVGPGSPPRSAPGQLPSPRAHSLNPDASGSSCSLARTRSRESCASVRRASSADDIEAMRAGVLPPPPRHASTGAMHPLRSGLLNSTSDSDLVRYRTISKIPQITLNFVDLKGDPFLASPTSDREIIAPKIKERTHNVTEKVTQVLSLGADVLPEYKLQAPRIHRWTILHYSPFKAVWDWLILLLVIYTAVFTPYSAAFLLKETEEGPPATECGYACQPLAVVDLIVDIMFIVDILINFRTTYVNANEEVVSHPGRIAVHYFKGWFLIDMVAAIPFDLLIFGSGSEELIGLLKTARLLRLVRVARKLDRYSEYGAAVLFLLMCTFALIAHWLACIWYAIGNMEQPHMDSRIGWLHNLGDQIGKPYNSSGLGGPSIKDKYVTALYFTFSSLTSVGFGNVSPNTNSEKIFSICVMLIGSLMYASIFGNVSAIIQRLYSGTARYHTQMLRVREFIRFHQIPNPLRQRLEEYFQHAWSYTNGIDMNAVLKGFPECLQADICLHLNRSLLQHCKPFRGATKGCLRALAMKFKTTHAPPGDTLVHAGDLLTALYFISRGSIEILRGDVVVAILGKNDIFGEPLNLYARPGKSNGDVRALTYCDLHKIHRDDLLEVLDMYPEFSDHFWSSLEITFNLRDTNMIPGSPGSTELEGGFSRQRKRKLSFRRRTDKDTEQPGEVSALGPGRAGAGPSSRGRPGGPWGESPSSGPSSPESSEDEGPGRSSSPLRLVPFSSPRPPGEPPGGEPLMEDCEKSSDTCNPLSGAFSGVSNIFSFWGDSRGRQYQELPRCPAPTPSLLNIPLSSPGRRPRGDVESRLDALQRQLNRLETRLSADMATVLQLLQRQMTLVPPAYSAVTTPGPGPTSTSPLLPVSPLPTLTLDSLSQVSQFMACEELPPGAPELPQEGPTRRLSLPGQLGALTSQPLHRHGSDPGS

Streptococcus pyogenes = test: Antimicrobial activity against Streptococcus pyogenes 1308007P after 24 hrs by broth microdilution method; format: functional; how it was run: as §3
Staphylococcus aureus [18] = test: Antimicrobial activity against Staphylococcus aureus isolate 934334 after 24 hrs by broth microdilution method; format: functional; details: isolate 934334, 24 h; how it was run: as §3
Mus musculus [19] = test: Acute toxicity in KM mouse assessed as lung abnormality at 250 mg/kg, iv measured for 14 days by necropsy; format: organism-based; design: dose 250 mg/kg, route intravenous; details: in vivo, 336 h; how it was run: as §2
Staphylococcus aureus [20] = test: Antimicrobial activity against Staphylococcus aureus isolate RUSSELL after 24 hrs by broth microdilution method; format: functional; how it was run: as §1
Staphylococcus aureus [21] = test: Antimicrobial activity against Staphylococcus aureus isolate 929003 after 24 hrs by broth microdilution method; format: functional; details: isolate 929003, 24 h; how it was run: as §3
Enterococcus faecalis = test: Antimicrobial activity against Enterococcus faecalis Isolate 1 after 24 hrs by broth microdilution method; format: functional; details: Isolate 1, 24 h; how it was run: as §3
Staphylococcus aureus [22] = test: Antimicrobial activity against Staphylococcus aureus MRSA08-12 in peritonitis mouse model assessed as mortality of host at 1.25 mg/kg, iv as single dose relative to control; format: functional
How it was run: (§4)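 Outbred KM mice (20–25 g) infected i.p. with a 90–100% lethal dose (5 × 10^7 CFU/mL) in 0.5 mL brain heart infusion broth with 5% mucin. Single i.v. dose of 1.25–20 mg/kg in 20% DMSO, 0.1 mL. Ten mice per dose; daily monitoring for 14 days; ED50 from cumulative mortality by Bliss's method.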

Staphylococcus aureus [23] = test: Antimicrobial activity against Staphylococcus aureus isolate Ealing 32 after 24 hrs by broth microdilution method; format: functional; details: isolate Ealing 32, 24 h; how it was run: as §3
Staphylococcus aureus [24] = test: Antimicrobial activity against Staphylococcus aureus WCUH29 after 24 hrs by broth microdilution method; format: functional; details: WCUH29, 24 h; how it was run: as §3
Haemophilus influenzae [25] = test: Antimicrobial activity against Haemophilus influenzae Q1 after 24 hrs by broth microdilution method; format: functional; details: Q1, 24 h; how it was run: as §3
Streptococcus pneumoniae [26] = test: Antimicrobial activity against Streptococcus pneumoniae N1387 after 24 hrs by broth microdilution method; format: functional; details: N1387, 24 h; how it was run: as §3
Staphylococcus aureus [27] = test: Antimicrobial activity against Staphylococcus aureus isolate RN4220 pmz1 after 24 hrs by broth microdilution method; format: functional; details: isolate RN4220 pmz1, 24 h; how it was run: as §1
Staphylococcus aureus [28] = test: Antimicrobial activity against Staphylococcus aureus MRSA08-12 in peritonitis mouse model assessed as mortality of host at 10 mg/kg, iv as single dose relative to control; format: functional; how it was run: as §4
[29] = AUC (0 to t) in Sprague-Dawley rat at 5 mg/kg, iv; format: ADME, organism-based; design: dose 5 mg/kg, route intravenous; details: plasma
[30] = Volume of distribution at steady state in Sprague-Dawley rat at 5 mg/kg, iv; format: ADME, organism-based; design: dose 5 mg/kg, route intravenous; details: in vivo, read-out: Vdss
Escherichia coli [31] = test: Antimicrobial activity against Escherichia coli isolate 3 after 24 hrs by broth microdilution method; format: functional; details: isolate 3, 24 h; how it was run: as §3
Staphylococcus aureus [32] = test: Antimicrobial activity against Staphylococcus aureus isolate PAV 5 after 24 hrs by broth microdilution method; format: functional; details: isolate PAV 5, 24 h; how it was run: as §3
Haemophilus influenzae [33] = test: Antimicrobial activity against Haemophilus influenzae H128 after 24 hrs by broth microdilution method; format: functional; details: H128, 24 h; how it was run: as §3
Staphylococcus aureus [34] = test: Antimicrobial activity against Staphylococcus aureus isolate CL 938 after 24 hrs by broth microdilution method; format: functional; details: isolate CL 938, 24 h; how it was run: as §3
Enterococcus faecium = test: Antimicrobial activity against Enterococcus faecium X7501 after 24 hrs by broth microdilution method; format: functional; details: X7501, 24 h; how it was run: as §3
Staphylococcus aureus [35] = test: Antimicrobial activity against Staphylococcus aureus isolate 929035 after 24 hrs by broth microdilution method; format: functional; details: isolate 929035, 24 h; how it was run: as §3
[36] = Mean residence time (0 to t) in Sprague-Dawley rat at 5 mg/kg, iv; format: ADME, organism-based; design: dose 5 mg/kg, route intravenous; details: in vivo
Mus musculus [37] = test: Acute toxicity in KM mouse assessed as heart abnormality at 250 mg/kg, iv measured for 14 days by necropsy; format: organism-based; design: dose 250 mg/kg, route intravenous; details: in vivo, 336 h; how it was run: as §2
[38] = Oral bioavailability in Sprague-Dawley rat at 25 mg/kg; format: ADME, organism-based; details: in vivo
Staphylococcus aureus [39] = test: Antimicrobial activity against Staphylococcus aureus isolate 934324 after 24 hrs by broth microdilution method; format: functional; details: isolate 934324, 24 h; how it was run: as §3

## CCCC[C@H](CN(O)C=O)C(=O)N1CC=C[C@H]1C(=O)Nc1ccc(F)c[n+]1[O-]
Staphylococcus aureus [1]
  MIC: 0.5 µg/mL (≈ 1.27 µM)
Staphylococcus aureus [2]
  MIC: 0.5 µg/mL (≈ 1.27 µM)
Mus musculus [3]
  Activity: Non-toxic
[4]
  solubility: soluble
Escherichia coli [5]
  MIC: > 64 µg/mL
[6]
  LD50 at 336 h: > 250 mg/kg
[7]
  solubility: soluble
Staphylococcus aureus [8]
  MIC: > 16 µg/mL
Streptococcus pneumoniae [9]
  MIC: 1 µg/mL (≈ 2.54 µM)
Staphylococcus aureus [10]
  MIC: 0.5 µg/mL (≈ 1.27 µM)
[11]
  Cmax: 1390 ng/mL
Staphylococcus aureus [12]
  MIC: 0.5 µg/mL (≈ 1.27 µM)
[13]
  half-life: 109 min
[14]
  Tmax: 41.3 min
Staphylococcus aureus [15]
  MIC: 1 µg/mL (≈ 2.54 µM)
[16]
  clearance: 46.8 mL/min/kg
Mus musculus [17]
  Activity: Non-toxic
hERG (KCNH2)
  inhibition at 1 µM: 4.55%
Streptococcus pyogenes
  MIC: 2 µg/mL (≈ 5.07 µM)
Staphylococcus aureus [18]
  MIC: 1 µg/mL (≈ 2.54 µM)
Mus musculus [19]
  Activity: Non-toxic
Staphylococcus aureus [20]
  MIC: 0.5 µg/mL (≈ 1.27 µM)
Staphylococcus aureus [21]
  MIC: 2 µg/mL (≈ 5.07 µM)
Enterococcus faecalis
  MIC: 4 µg/mL (≈ 10.1 µM)
Staphylococcus aureus [22]
  mortality at 1.25 mg/kg: 100%
Staphylococcus aureus [23]
  MIC: 0.25 µg/mL (≈ 0.634 µM)
Staphylococcus aureus [24]
  MIC: 0.125 µg/mL (≈ 0.317 µM)
Haemophilus influenzae [25]
  MIC: 1 µg/mL (≈ 2.54 µM)
Streptococcus pneumoniae [26]
  MIC: 0.5 µg/mL (≈ 1.27 µM)
Staphylococcus aureus [27]
  MIC: 0.5 µg/mL (≈ 1.27 µM)
Staphylococcus aureus [28]
  mortality at 10 mg/kg: 30%
[29]
  AUC(0-t): 1950 ng·h/mL
[30]
  Vd: 1.72 L/kg
Escherichia coli [31]
  MIC: 64 µg/mL (≈ 162 µM)
Staphylococcus aureus [32]
  MIC: 1 µg/mL (≈ 2.54 µM)
Haemophilus influenzae [33]
  MIC: 2 µg/mL (≈ 5.07 µM)
Staphylococcus aureus [34]
  MIC: 1 µg/mL (≈ 2.54 µM)
Enterococcus faecium
  MIC: 2 µg/mL (≈ 5.07 µM)
Staphylococcus aureus [35]
  MIC: 1 µg/mL (≈ 2.54 µM)
[36]
  MRT last: 33.8 min
Mus musculus [37]
  Activity: Non-toxic
[38]
  bioavailability: 34.6%
Staphylococcus aureus [39]
  MIC: 1 µg/mL (≈ 2.54 µM)
